Here are results for ten compounds from ChEMBL document CHEMBL4396914, “Discovery of new azoles with potent activity against Candida spp. and Candida albicans biofilms through virtual screening” (Eur J Med Chem, 2019).

≈ marks a conversion by molar mass, not a printed value.

One data set has as its system Candida parapsilosis. Description: Antifungal activity against azole-susceptible Candida parapsilosis ATCC 90018 assessed as reduction in fungal growth incubated for 48 hrs by broth microdilution method. It counts as functional. The note with it: Lodderomyces parapsilosis, ATCC 90018, 48 h. In outline: (§1)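 CLSI broth microdilution in RPMI 1640 with MOPS at pH 7.0. Inoculum taken from 24-h Sabouraud subcultures, final 0.5-2.5×10^3 cfu/ml. Compounds in DMSO, twofold series 1024-0.125 µg/ml final. Incubated 48 h at 35 °C. MIC is the lowest concentration giving complete inhibition of visible growth. Fluconazole served as the reference.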

For a further data set, the system named is Pichia kudriavzevii. Description: Antifungal activity against azole-susceptible Candida krusei ATCC 6258 assessed as reduction in fungal growth incubated for 48 hrs by broth microdilution method. It is filed as functional. The following applies: ATCC 6258, 48 h. In outline:
as §1

Data set [1] deals with Candida albicans. Description: Antifungal activity against Candida albicans by broth dilution assay. It is filed as functional. In outline: as §1
Data set [2] deals with Candida albicans. In words: Antifungal activity against azole-susceptible Candida albicans ATCC 90028 assessed as reduction in fungal growth incubated for 48 hrs by broth microdilution method. The note with it: ATCC 90028, 48 h. It is filed as functional. In outline:
as §1

Data set [3] has as its system Candida albicans. Description: Disruption of Candida albicans SC5314 pre-formed mature biofilm assessed as reduction in biofilm biomass incubated for 24 hrs by spectrophotometry. It is filed as functional. In outline:
(§2)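 C. albicans SC5314 biofilms grown on a 96-peg lid (Calgary device, MBEC protocol) from 10^6 cfu/ml inoculum for 24 h at 37 °C. Pegs rinsed in 0.9% saline, then challenged 24 h at 35 °C with twofold dilutions, 512-0.5 µg/ml. MBIC: no well turbidity by visual inspection. MBEC: pegs sonicated into RPMI/2% glucose, regrowth overnight, OD 550 nm plus visual turbidity.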

Another data set has as its system U-937. In words: Cytotoxicity against human U937 cells assessed as cell viability at 0.125 to 32 ug/ml incubated for 24 to 48 hrs by MTT assay. It is filed as cell-based. The method, boiled down:
(§3)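 MTT assay on U937 monocytic cells, 4×10³ cells/well, in RPMI-1640 with 10% FBS. Eight concentrations, 0.125-32 µg/ml, DMSO ≤0.32% v/v, each in triplicate. Exposure 24 or 48 h at 37 °C, 5% CO₂, then MTT for 4 h. Formazan dissolved in SDS/DMF, absorbance read at 570 nm. Viability calculated relative to untreated cells.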

Another data set has as its system Candida tropicalis. In words: Antifungal activity against azole-resistant Candida tropicalis assessed as reduction in fungal growth incubated for 48 hrs by broth microdilution method. It counts as functional. In outline: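 CLSI broth microdilution in RPMI 1640 (glutamine, no bicarbonate) buffered to pH 7.0 with MOPS. Azole-resistant clinical C. tropicalis isolate, stored at -80 °C in glycerol, subcultured twice on Sabouraud dextrose agar. Inoculum from 24-h subcultures, final 0.5 to 2.5×10^3 cfu/ml. Compounds in DMSO, twofold final 1024–0.125 µg/ml. Incubated 35 °C, 48 h. MIC = lowest concentration fully inhibiting visible growth.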

Data set [4] concerns Candida albicans. In words: Antibiofilm activity against Candida albicans SC5314 assessed as inhibition of biofilm formation by turbidity based visual inspection method. It is filed as functional. The method, boiled down:
as §2

Data set [5] in a line: Cytotoxicity against human U937 cells assessed as cell viability at >= 8 ug/ml incubated for 24 to 48 hrs by MTT assay. It counts as cell-based, U-937. The following applies: read-out: Activity. In outline: as §3

For `Cl.O=C(OC(Cn1ccnc1)c1ccc(Cl)cc1Cl)c1ccc(Cl)cc1Cl` (racemic), the MIC in the data set with Candida parapsilosis stood at 128 µg/mL; in the data set on Pichia kudriavzevii it was 256 µg/mL; in the data set on Candida albicans [1] it was 300 µg/mL; in the data set on Candida albicans [2] it was 128 µg/mL.
Turning to `Cl.O=C(OC(Cn1ccnc1)c1ccc(Cl)cc1Cl)c1cc2ccccc2[nH]1` (racemic), in the data set on Candida albicans [3], the MBEC was determined as 128 µg/mL. Moreover, the MIC in the data set with Candida parapsilosis worked out at 0.25 µg/mL; in the data set on Pichia kudriavzevii, 0.5 µg/mL; with Candida tropicalis it was 1 µg/mL; with Candida albicans [2] it was 0.125 µg/mL. For the same compound, the Activity result in the data set with U-937 is “Non-Toxic”. For the same compound, the MBIC with Candida albicans [4] came out at 2 µg/mL.
As for `COc1ccc(C(=O)O/N=C(\Cn2ccnc2)c2ccc(Cl)cc2Cl)cc1`, the MBEC in the data set on Candida albicans [3] was 512 µg/mL. In addition, the MIC was found to be 1 µg/mL (≈ 2.47 µM) with Candida parapsilosis, 1 µg/mL (≈ 2.47 µM) with Pichia kudriavzevii, 64 µg/mL (≈ 158 µM) in the data set with Candida tropicalis and 0.5 µg/mL (≈ 1.24 µM) in the data set on Candida albicans [2]. The Activity result in the data set with U-937 was “Non-Toxic”. Further, in the data set on Candida albicans [4], the MBIC was 2 µg/mL.
In the case of `Cl.O=C(OC(Cn1ccnc1)c1ccc(Cl)cc1Cl)c1ccc([N+](=O)[O-])cc1` (racemic), the MIC with Candida parapsilosis was 4 µg/mL; in the data set on Pichia kudriavzevii it was 32 µg/mL; with Candida tropicalis, 8 µg/mL; against Candida albicans [1], greater than 300 µg/mL; in the data set on Candida albicans [2], 8 µg/mL.
As to `Cl.O=C(OC(Cn1ccnc1)c1ccc(Cl)cc1Cl)c1ccc(-c2ccccc2)cc1` (racemic), the MBEC in the data set on Candida albicans [3] amounted to 256 µg/mL. Moreover, the MIC worked out at 0.25 µg/mL with Candida parapsilosis, 1 µg/mL with Pichia kudriavzevii, 512 µg/mL in the data set on Candida tropicalis and 0.25 µg/mL in the data set on Candida albicans [2]. The viability in data set [5] is less than 80%. Moreover, the MBIC with Candida albicans [4] is 2 µg/mL.
Regarding `Cl.O=C(OC(Cn1ccnc1)c1ccc(Cl)cc1Cl)c1ccc2ccccc2c1` (racemic), the MBEC in the data set with Candida albicans [3] is 256 µg/mL. For the same compound, the minimal inhibitory concentration (MIC) is 1 µg/mL in the data set on Candida parapsilosis, 2 µg/mL in the data set on Pichia kudriavzevii, 1 µg/mL with Candida tropicalis and 1 µg/mL with Candida albicans [2]. Also, the Activity entry with U-937 is reported as “Non-Toxic”. The MBIC with Candida albicans [4] was 0.5 µg/mL.
As to `O=C(O/N=C(\Cn1ccnc1)c1ccc(Cl)cc1Cl)c1ccc(-c2ccccc2)cc1`, the MBEC in the data set on Candida albicans [3] is 256 µg/mL. In addition, the minimal inhibitory concentration (MIC) with Candida parapsilosis came out at 1 µg/mL (≈ 2.22 µM); in the data set on Pichia kudriavzevii, 1 µg/mL (≈ 2.22 µM); with Candida tropicalis, 256 µg/mL (≈ 568 µM); in the data set on Candida albicans [2], 1 µg/mL (≈ 2.22 µM). Besides, the Activity result in the data set with U-937 is recorded as “Non-Toxic”. In the data set with Candida albicans [4], the MBIC came to 16 µg/mL.
In the case of `CSc1ccc(C(=O)O/N=C(\Cn2ccnc2)c2ccc(Cl)cc2Cl)cc1.Cl`, the MBEC in the data set with Candida albicans [3] turned out to be 256 µg/mL. For the same compound, the MIC was 2 µg/mL with Candida parapsilosis, 64 µg/mL in the data set on Pichia kudriavzevii, 16 µg/mL in the data set on Candida tropicalis and 2 µg/mL with Candida albicans [2]. In addition, in the data set on Candida albicans [4], the MBIC turned out to be 2 µg/mL.
Consider `CC(C)(C)c1ccc(C(=O)OC(Cn2ccnc2)c2ccc(Cl)cc2Cl)cc1.Cl` (racemic), for which the minimum inhibitory concentration (MIC) was determined as 128 µg/mL in the data set with Candida parapsilosis, 256 µg/mL with Pichia kudriavzevii, 10 µg/mL with Candida albicans [1] and 128 µg/mL in the data set with Candida albicans [2].
In the case of `Cl.O=C(/C=C/c1ccccc1)OC(Cn1ccnc1)c1ccc(Cl)cc1Cl` (racemic), the MBEC in the data set on Candida albicans [3] worked out at 64 µg/mL. Further, the MIC in the data set with Candida parapsilosis stood at 1 µg/mL; in the data set with Pichia kudriavzevii it was 1 µg/mL; with Candida tropicalis, 4 µg/mL; in the data set with Candida albicans [2], 0.5 µg/mL. In addition, in the data set with U-937, the Activity result is listed as “Non-Toxic”. In addition, the MBIC with Candida albicans [4] was 0.5 µg/mL.
